Results from ChEMBL document CHEMBL1155472, “Versatile synthesis of new cytotoxic agents structurally related to hemiasterlins” (Bioorg Med Chem Lett, 2010).
Active and inactive are the calls of the source. The calls are words filed in the database; no cut-off is given here.

Legend:
[1] = tested on: N1S1; assay: Cytotoxicity against rat N1S1 cells at 1 mM after 2 days by Alamar blue staining; assay type: functional, cell-based
How it was run: (§1)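 UCI-101 human ovarian cancer cells and N1–S1 rat hepatoma cells were exposed to a range of concentrations for 2 days. Growth suppression was read by Alamar blue staining, with each concentration run in triplicate, and plotted against concentration.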

[2] = tested on: UCI101; assay: Cytotoxicity against human UCI101 cells at 1 mM after 2 days by Alamar blue staining; assay type: functional, cell-based; how it was run: as §1
[3] = Cell cycle arrest in human UCI101 cells assessed as accumulation at G2 phase at 10 nM after 16 hrs using ethidium bromide staining by FACS analysis; assay type: functional, cell-based
[4] = Cytotoxicity against human UCI101 cells after 2 days by Alamar blue staining; assay type: functional, cell-based; conditions: UCI101, 48 h; how it was run: as §1
[5] = Inhibition of tubulin polymerization at 5 uM
How it was run: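 Tubulin polymerization was run with a commercial polymerization assay kit, and polymerization curves were recorded over time. Colchicine and paclitaxel were run alongside as reference controls.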

[6] = Cell cycle arrest in human UCI101 cells assessed as accumulation at G2 phase at 25 nM after 16 hrs using ethidium bromide staining by FACS analysis; assay type: functional, cell-based
[7] = Cell cycle arrest in human UCI101 cells assessed as accumulation at G2 phase at 20 nM after 16 hrs using ethidium bromide staining by FACS analysis; assay type: functional, cell-based
[8] = Cytotoxicity against rat N1S1 cells after 2 days by Alamar blue staining; assay type: functional, cell-based; conditions: N1-S1, 48 h; how it was run: as §1

| SMILES | Activity [1] | Activity [2] | Activity [3] | IC50 [4] [µM] | Activity [6] | Activity [7] | IC50 [8] [µM] | further results |
| --- | --- | --- | --- | --- | --- | --- | --- | --- |
| C/C(=C\[C@H](C(C)C)N(C)C(=O)[C@@H](NC(=O)C(C)NC1CCCCC1)C(C)(C)C)C(=O)O (mixture of isomers) | Not toxic | Not toxic | – | – | – | – | – | – |
| C/C(=C\[C@H](C(C)C)N(C)C(=O)[C@@H](NC(=O)[C@@H](C)NC(C)(C)c1ccccc1)C(C)C)C(=O)O | – | – | 4.7% | 0.02 | 12% | 11% | – | inhibition [5]: Active |
| C/C(=C\[C@H](C(C)C)N(C)C(=O)[C@@H](NC(=O)[C@@H](C)NC(C)(C)c1ccccc1)C(C)(C)C)C(=O)O | – | – | Active | – | Active | Active | 0.02 | Activity [5]: Active |
| CC(NC(C)(C)c1ccccc1)C(=O)N[C@H](C(=O)N(C)c1cccc(C(=O)O)c1)C(C)C (stereo partly drawn) | Not toxic | Not toxic | – | – | – | – | – | – |
| C/C(=C\[C@H](C(C)C)N(C)C(=O)[C@@H](NC(=O)C(C)NC(C)(C)c1ccc2ccccc2c1)C(C)(C)C)C(=O)O (stereo partly drawn) | – | – | – | 0.2 | – | – | 0.2 | – |
| C/C(=C\[C@H](C(C)C)N(C)C(=O)[C@@H](NC(=O)[C@H](C)NC(C)(C)c1ccccc1)C(C)(C)C)C(=O)O | – | – | – | 0.2 | – | – | 0.2 | – |
